Test results as given in PubChem BioAssay.
Calls of active or inactive are those of the source.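 Rule for the calls, unless noted: active = visual image review flags a hit and inhibition of aggregation exceeds 20%; inconclusive = visual hit but inhibition at or below 20%; inactive = no hit on visual image review.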

What was measured:
[1] = inhibitors of TNFa-induced NFkB p65 translocation, primary screen, imaging, HUVEC, MLSMR starter and 10KST1 sets (AID 438;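 active = inhibition above 20% together with a positive visual image hit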;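 note: compound added about 3h40 before a 20 min TNFalpha stimulation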;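 for inhibition: signal is the nuclear over cytoplasmic p65 intensity ratio per well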); settings: HUVEC TNFa-induced p65 nuclear translocation; cell count: measured here: nuclei count (cytotoxicity indicator), at 2.08 µM; inhibition: at 2 µM, stronger effect = higher value, 0% TNFa-plus-vehicle, 100% no-TNFa wells
[2] = inhibitors of mutant huntingtin aggregation, primary screen, imaging, exon1htt(103Q)mCFP cells, high-content imaging (AID 483); settings: exon1htt(103Q)mCFP cell line, aggregate imaging, at 2 µM; inhibition of aggregation: stronger effect = higher value; nuclei count: measured here: cell count, toxicity;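 note: compound exposure lasted 3 days before fixation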;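 for nuclei count: percent of the per-plate median nuclei count of sample wells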
[3] = inhibitors of E-selectin induction by TNFa, primary screen, imaging, HUVEC, immunofluorescence, MLSMR starter and 10KST1 sets (AID 487;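 active = visually confirmed hit in the image check and inhibition above 20%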;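 for inhibition: signal is fraction of cell area covered by stained E-selectin grains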;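 for nuclei count: 100% = median nuclei count of all wells on the same plate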); settings: HUVEC TNFalpha-induced E-selectin immunofluorescence imaging, at 2 µM; inhibition: stronger effect = higher value; nuclei count: measured here: cell number, toxicity
[4] = target: Voltage-gated potassium channel subunit beta-2 (Rattus norvegicus) (UniProt P62483); test: KvBeta enzyme negative modulators, primary screen, biochemical, NADPH fluorescence (AID 622;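 active = fluorescence slope higher than the sample average by over 3 SD, cut at about -0.22 in these data, passing the limit was not always enough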;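 note: slope of raw intensity against log time taken from 70 to 1610 s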); settings: recombinant KvBeta, 4-cyanobenzaldehyde reduction, at 10 µM, stronger effect = higher value
[5] = target: Voltage-gated potassium channel subunit beta-2 (Rattus norvegicus) (UniProt P62483); test: KvBeta positive modulators, primary screen, biochemical, NADPH fluorescence (AID 623;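 active = NADPH fluorescence slope more negative than the mean of all samples by about 3 SD, 99.7% confidence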;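 note: fluorescence intensity change per second fitted from 20 to 320 s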); settings: Recombinant KvBeta, NADPH fluorescence decrease slope, 10 min; at 10 µM; stronger effect = lower value
[6] = target: Muscarinic acetylcholine receptor M4 (Homo sapiens) (UniProt P08173); test: compounds altering M4/GIRK thallium flux, either direction, primary screen, M4 allosteric agonist project, cell-based, HEK293 M4/GIRK, BTC-AM (AID 625;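 active = fluorescence slope after compound addition differing from the mean of all tested samples at 99.7% confidence, mostly higher but some lower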;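 note: thallium influx through GIRK channels coupled to M4 in HEK293 cells with BTC-AM dye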); settings: at 10 µM, actives lie on both sides
How it was run: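 Material: HEK293 cells with M4 receptor and GIRK channels; Times: cells overnight at 37 °C, BTC-AM loading 1 h, reads 2 min total; Technique: kinetic BTC-AM fluorescence sampled at 1 Hz, 10 s pre-addition baseline; Read-out basis: slope over 15–24 s of trace normalized to starting intensity; Controls: carbachol positive, DMSO negative.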

[7] = inhibitors of Sendai virus-induced IRF3 signaling, primary screen, TLR/RLR signaling modifier project, cell-based, Sendai virus stimulus, luciferase, 10K MLSCN set (AID 602276;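 active = inhibition at or above 50% at 10 µM; inactive = inhibition below 50%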;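 note: firefly luciferase from ISG56 promoter only with Renilla not read in this screen; 0% = Sendai virus plus DMSO and 100% = medium plus DMSO without virus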); settings: HEK293 RL24 IRF3 luciferase reporter, at 10 µM, stronger effect = higher value
[8] = inhibitors of poly I:C-induced TLR3 signaling, primary screen, cell-based, poly I:C stimulus, luciferase, 10K MLSCN set (AID 602277;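 active = inhibition of the reporter signal at or above 50%; inactive = inhibition below 50%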); settings: HEK293-TLR3 RL24 IRF3 luciferase reporter, at 10 µM, stronger effect = higher value

Muscarinic acetylcholine receptor M4 (Homo sapiens), sequence (P08173 whole entry, looked up): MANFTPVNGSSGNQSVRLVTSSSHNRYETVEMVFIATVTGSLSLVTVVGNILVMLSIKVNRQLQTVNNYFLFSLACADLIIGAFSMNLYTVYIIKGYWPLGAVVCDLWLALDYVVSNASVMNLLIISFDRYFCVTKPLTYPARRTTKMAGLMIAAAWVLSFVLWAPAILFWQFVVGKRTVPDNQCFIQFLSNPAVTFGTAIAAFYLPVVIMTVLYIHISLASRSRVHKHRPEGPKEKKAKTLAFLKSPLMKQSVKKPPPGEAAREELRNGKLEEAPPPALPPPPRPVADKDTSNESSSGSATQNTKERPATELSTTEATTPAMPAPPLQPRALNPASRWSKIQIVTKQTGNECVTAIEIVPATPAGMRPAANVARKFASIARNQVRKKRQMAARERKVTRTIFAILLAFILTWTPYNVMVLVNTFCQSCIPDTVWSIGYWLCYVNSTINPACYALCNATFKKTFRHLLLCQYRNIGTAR
Voltage-gated potassium channel subunit beta-2 (Rattus norvegicus), sequence (P62483 whole entry, looked up): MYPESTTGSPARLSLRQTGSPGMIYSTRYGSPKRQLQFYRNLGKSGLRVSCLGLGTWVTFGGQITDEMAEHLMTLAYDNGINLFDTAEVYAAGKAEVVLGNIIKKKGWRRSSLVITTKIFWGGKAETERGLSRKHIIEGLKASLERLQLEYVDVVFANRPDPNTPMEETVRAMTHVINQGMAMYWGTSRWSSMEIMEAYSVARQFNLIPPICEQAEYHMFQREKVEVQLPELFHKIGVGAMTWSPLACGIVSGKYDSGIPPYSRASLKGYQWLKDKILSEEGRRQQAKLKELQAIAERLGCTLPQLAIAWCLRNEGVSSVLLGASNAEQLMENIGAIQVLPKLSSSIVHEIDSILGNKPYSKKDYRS

Compound	cell count [1]	inhibition [1]	inhibition of aggregation [2]	nuclei count [2] [%]	inhibition [3]	nuclei count [3] [%]	fluorescence slope [4]	NADPH fluorescence slope [5]	fluorescence slope [6]	inhibition [7]	inhibition [8]
O=C(C1CC2CCC1C2)N1CCN(Cc2ccc3c(c2)OCO3)CC1 (stereo not drawn)	408	6.8% (inactive)	17.4% (inactive)	124	-90.8% (inactive)	116	-0.579 (inactive)	-2.2e-05 (inactive)	0.00565 (inactive)	13.2% (inactive)	19.3% (inactive)
Cc1ccc(-c2[nH]nc3c2C(c2ccc(OC(=O)N4CCOCC4)cc2)C(C#N)=C(N)O3)cc1 (stereo not drawn)	742	10.8% (inactive)	0.2% (inactive)	97.7	-39.7% (inactive)	104	-0.577 (inactive)	-4.2e-05 (inactive)	0.00718 (inactive)	4.48% (inactive)	9.32% (inactive)
CC(=O)N1CCC2(CC1)CC(=O)c1cc(OCC(=O)NCc3ccc(C)cc3)ccc1O2	314	-4.7% (inactive)	2.5% (inactive)	78.3	-5% (inactive)	119	-0.0682 (inactive)	-3.2e-06 (inactive)	0.00521 (inactive)	6.64% (inactive)	5.97% (inactive)
CC1(C)NC(=O)N(CC(O)CN(Cc2ccccc2)Cc2ccccc2)C1=O (stereo not drawn)	606	9.2% (inactive)	14% (inactive)	84.4	-13% (inactive)	113	-0.299 (inactive)	-4e-05 (inactive)	0.00564 (inactive)	9.57% (inactive)	21.2% (inactive)
COc1cc(C2=NOC(C(=O)NCc3ccc(F)cc3)C2)cc(OC)c1OC (stereo not drawn)	774	13.6% (inactive)	-195% (inactive)	2.2	-308% (inactive)	103	-0.462 (inactive)	4.9e-05 (inactive)	0.00672 (inactive)	36.9% (inactive)	85.8% (active)
COc1ccc(-c2nnc(SCC#N)o2)cc1	333	-8.7% (inactive)	29.7% (active)	86	24.6% (inactive)	102	-0.511 (inactive)	-2.6e-05 (inactive)	0.00472 (inactive)	-8.24% (inactive)	-31.5% (inactive)
CC(=O)Oc1ccc(CCC(C)OC(C)=O)cc1 (stereo not drawn)	634	-2.9% (inactive)	-2.2% (inactive)	100	-0.1% (inactive)	84	-0.518 (inactive)	-5.9e-05 (inactive)	0.00491 (inactive)	14.9% (inactive)	12.9% (inactive)
Cn1c(-c2ccccc2)c(CCO)c2ccccc21	578	13.7% (inactive)	-2.6% (inactive)	88.3	-60.6% (inactive)	152	-0.559 (inactive)	-3.6e-05 (inactive)	0.00569 (inactive)	6.84% (inactive)	6.66% (inactive)
